Laboratory results from PMC10685179 (RSC Advances, 2023).
≈ marks a conversion by molar mass, not a printed value.

Experiments:
[1] = tested on: S. aureus KA112; assay: Agar well-diffusion, inhibition zone; assay type: cell-based, Staphylococcus aureus; conditions: Staphylococcus aureus, KA112, read-out: Average diameter of inhibition zone (ZI)
Outline: (§1)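 Clinical MDR isolates from complicated UTI patients. Suspensions were made in Tryptic Soya and Sabouraud broths from subcultures on Tryptic Soya and Sabouraud agar plates. Agar well diffusion followed CLSI guidelines, with test compounds applied at 10 μM in DMSO. Fosfomycin and fluconazole were positive controls and DMSO the negative control. Zone diameters were read in mm, in triplicate.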

[2] = tested on: C. tropicalis KA205; assay: Broth microdilution MIC and MFC; assay type: cell-based; conditions: Candida tropicalis; for MIC: KA205, 24 h; for MFC: KA205, read-out: MFC/MIC
[3] = tested on: P. mirabilis KA320; assay: Agar well-diffusion, inhibition zone; assay type: cell-based, Proteus mirabilis; conditions: Proteus mirabilis, KA320, read-out: Average diameter of inhibition zone (ZI)
Outline: as §1

[4] = tested on: E. faecalis KA247; assay: Agar well-diffusion, inhibition zone; assay type: cell-based, Enterococcus faecalis; conditions: Enterococcus faecalis, KA247, read-out: Average diameter of inhibition zone (ZI)
Outline: as §1

[5] = tested on: P. mirabilis KA320; assay: Broth microdilution MIC and MBC; assay type: cell-based; conditions: Proteus mirabilis; for MIC: KA320, 24 h; for MBC: KA320, read-out: MBC/MIC
[6] = tested on: E. coli KA780; assay: Agar well-diffusion, inhibition zone; assay type: cell-based, Escherichia coli; conditions: Escherichia coli, KA780, read-out: Average diameter of inhibition zone (ZI)
Outline: as §1

[7] = tested on: E. coli KA780; assay: Broth microdilution MIC and MBC; assay type: cell-based; conditions: Escherichia coli; for MIC: KA780, 24 h; for MBC: KA780, read-out: MBC/MIC
[8] = tested on: C. albicans KA205; assay: Agar well-diffusion, inhibition zone; assay type: cell-based, Candida albicans; conditions: Candida albicans, KA205, read-out: Average diameter of inhibition zone (ZI)
Outline: as §1

[9] = tested on: C. tropicalis KA205; assay: Agar well-diffusion, inhibition zone; assay type: cell-based, Candida tropicalis; conditions: Candida tropicalis, KA205, read-out: Average diameter of inhibition zone (ZI)
Outline: as §1

[10] = tested on: E. faecalis KA247; assay: Broth microdilution MIC and MBC; assay type: cell-based; conditions: Enterococcus faecalis, KA247, 24 h
[11] = tested on: S. aureus KA112; assay: Broth microdilution MIC and MBC; assay type: cell-based; conditions: Staphylococcus aureus; for MIC: KA112, 24 h; for MBC: KA112, read-out: MBC/MIC
[12] = tested on: C. albicans KA205; assay: Broth microdilution MIC and MFC; assay type: cell-based; conditions: Candida albicans; for MIC: KA205, 24 h; for MFC: KA205, read-out: MFC/MIC
[13] = tested on: fungal isolates; assay: Broth microdilution MIC/MFC, fungal panel; assay type: cell-based

Row | MIC [2] | MIC [5] | MIC [7] | MIC [10] | MIC [11] | MIC [12] | SMILES | zone of inhibition at 10 µM [1] | MFC [2] | zone of inhibition at 10 µM [3] | zone of inhibition at 10 µM [4] | MBC [5] | zone of inhibition at 10 µM [6] | MBC [7] | zone of inhibition at 10 µM [8] | zone of inhibition at 10 µM [9] | MBC [11] | MFC [12] | MFC [13]
1 | 1 µg/mL (≈ 2.96 µM) | 8 µg/mL (≈ 23.7 µM) | 4 µg/mL (≈ 11.9 µM) | 8 µg/mL (≈ 23.7 µM) | 8 µg/mL (≈ 23.7 µM) | 1 µg/mL (≈ 2.96 µM) | Nc1nc2c(-c3ccc([N+](=O)[O-])cc3)nn(-c3ccccc3)c2s1 [Compound 2, 3-(4-nitrophenyl)-1-phenyl-1H-pyrazolo[4,3-d]thiazol-5-amine] | 17 ± 0.39 mm | 2 µg/mL (≈ 5.93 µM) | 16 ± 0.79 mm | 17 mm | 1 µg/mL (≈ 2.96 µM) | 17 ± 0.62 mm | 0.5 µg/mL (≈ 1.48 µM) | 17 ± 0.16 mm | 16 ± 0.63 mm | 0.5 µg/mL (≈ 1.48 µM) | 0.5 µg/mL (≈ 1.48 µM) | –
2 | 1 µg/mL (≈ 1.67 µM) | 2 µg/mL (≈ 3.34 µM) | 1 µg/mL (≈ 1.67 µM) | 2 µg/mL (≈ 3.34 µM) | 1 µg/mL (≈ 1.67 µM) | 1 µg/mL (≈ 1.67 µM) | CCOP(=O)(OCC)C(Nc1nc2c(-c3ccc([N+](=O)[O-])cc3)nn(-c3ccccc3)c2s1)c1ccc(Cl)cc1 (centres unmarked) [Compound 3, Diethyl((4-chlorophenyl)((3-(4-nitrophenyl)-1-phenyl-1H-pyrazolo[4,3-d]thiazol-5-yl)amino)methyl)phosphonate] | 18 ± 0.31 mm | 0.5 µg/mL (≈ 0.836 µM) | 17 ± 0.71 mm | 18 ± 0.05 mm | 1 µg/mL (≈ 1.67 µM) | 19 ± 0.14 mm | 1 µg/mL (≈ 1.67 µM) | 17 ± 0.88 mm | 17 ± 0.48 mm | 2 µg/mL (≈ 3.34 µM) | 1 µg/mL (≈ 1.67 µM) | 0.5 to 1 µg/mL (≈ 0.836 to 1.67 µM)
3 | 2 µg/mL (≈ 3.3 µM) | 16 µg/mL (≈ 26.4 µM) | 8 µg/mL (≈ 13.2 µM) | 16 µg/mL (≈ 26.4 µM) | 8 µg/mL (≈ 13.2 µM) | 2 µg/mL (≈ 3.3 µM) | CCOP(=O)(OCC)C(Nc1nc2c(-c3ccc([N+](=O)[O-])cc3)nn(-c3ccccc3)c2s1)c1ccc(N(C)C)cc1 (centres unmarked) [Compound 4, Diethyl((4-(dimethylamino)phenyl)((3-(4-nitrophenyl)-1-phenyl-1H-pyrazolo[4,3-d]thiazol-5-yl)amino)methyl)phosphonate] | 17 mm | 1 µg/mL (≈ 1.65 µM) | 16 ± 0.34 mm | 16 ± 0.8 mm | 1 µg/mL (≈ 1.65 µM) | 17 ± 0.54 mm | 1 µg/mL (≈ 1.65 µM) | 16 ± 0.67 mm | 16 ± 0.54 mm | 2 µg/mL (≈ 3.3 µM) | 0.5 µg/mL (≈ 0.824 µM) | 1 to 2 µg/mL (≈ 1.65 to 3.3 µM)
